Reference: ChEMBL document CHEMBL2413018, “Nonclassical antifolates, part 4. 5-(2-aminothiazol-4-yl)-4-phenyl-4H-1,2,4-triazole-3-thiols as a new class of DHFR inhibitors: synthesis, biological evaluation and molecular modeling study” (Eur J Med Chem, 2013)
≈ marks a conversion by molar mass, not a printed value.

Experiments:
[1] = molecular target: T1, Dihydrofolate reductase (Bos taurus, UniProt P00376); experiment: Inhibition of bovine liver DHFR measured every 1 min for 10 mins
T1 sequence (P00376 whole entry): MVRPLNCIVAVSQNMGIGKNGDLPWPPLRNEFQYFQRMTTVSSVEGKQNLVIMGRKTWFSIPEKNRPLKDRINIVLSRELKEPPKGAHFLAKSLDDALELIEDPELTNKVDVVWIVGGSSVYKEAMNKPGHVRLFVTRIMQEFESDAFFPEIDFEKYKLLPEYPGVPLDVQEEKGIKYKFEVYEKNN

[2] = test system: Escherichia coli; experiment: Antibacterial activity against Escherichia coli at 200 ug/disc after 24 hrs by agar disc-diffusion method; type: functional; settings: for zone of inhibition at 200 µg/disc: read-out: DIZ
How it was run: (§1)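 Disc diffusion on Müller-Hinton agar. 8 mm filter-paper discs carried test solution in DMSO at 200 µg/disc and were placed on agar pre-inoculated with each bacterium. Incubated at 37 °C; inhibition zone diameter measured after 24 h. DMSO solvent control.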

[3] = test system: Bacillus subtilis; experiment: Antibacterial activity against Bacillus subtilis at 200 ug/disc after 24 hrs by agar disc-diffusion method; type: functional; settings: for zone of inhibition at 200 µg/disc: read-out: DIZ; how it was run: as §1
[4] = test system: Staphylococcus aureus; experiment: Antibacterial activity against Staphylococcus aureus at 200 ug/disc after 24 hrs by agar disc-diffusion method; type: functional; settings: for zone of inhibition at 200 µg/disc: read-out: DIZ; how it was run: as §1
[5] = test system: Candida albicans; experiment: Antifungal activity against Candida albicans at 200 ug/disc after 48 hrs by agar disc-diffusion method; type: functional; settings: read-out: DIZ
How it was run: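 Disc diffusion for Candida albicans on Müller-Hinton agar. 8 mm discs loaded at 200 µg/disc from DMSO, with clotrimazole 200 µg/disc as reference. Plates held at 25 °C for 48 h, then growth-inhibition zone diameter measured in mm.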

[6] = test system: Pseudomonas aeruginosa; experiment: Antibacterial activity against Pseudomonas aeruginosa at 200 ug/disc after 24 hrs by agar disc-diffusion method; type: functional; settings: for zone of inhibition at 200 µg/disc: read-out: DIZ; how it was run: as §1
[7] = test system: Schistosoma mansoni; experiment: Antischistosomal activity against Schistosoma mansoni assessed as mortality at 50 ug/ml after 24 hrs by microscopic analysis; type: functional
How it was run: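 Adult worms, 3 male plus 3 female per well, triplicate wells. Compounds in DMSO, 0.5% DMSO as negative control, praziquantel 0.1 µg/ml as positive control. Incubated 37 °C for 24 h, then scored under a dissecting microscope. Worms motionless for at least 1 min, coiled and darkened, counted dead. Activity given as % dead worms per well.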

[8] = test system: A549; experiment: Cytotoxicity against human A549 cells after 48 hrs by MTT assay; type: functional; settings: A549, 48 h, read-out: LC50 (the source's name)
How it was run: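 A549 cells grown in DMEM with 1% antibiotic-antimycotic and 1% L-glutamine at 37 °C, 5% CO2, seeded at 10 x 10^3 cells/well for 24 h. Exposed in serum-free medium to 0.78–100 µM for 48 h, then MTT added for 4 h and dissolved overnight in 10% SDS.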

[9] = test system: Bacillus subtilis; experiment: Antibacterial activity against Bacillus subtilis after 24 hrs by microdilution susceptibility method; type: functional
How it was run: (§2)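 Microdilution in Müller-Hinton broth. Compounds dissolved in DMSO at 64 µg/mL, then twofold dilutions from 64 down to 0.125 µg/ml. Inoculum 10^6 CFU/ml. Plates held 24 h at 37 °C. MIC taken as the lowest concentration giving no visible growth by eye.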

[10] = test system: Escherichia coli; experiment: Antibacterial activity against Escherichia coli after 24 hrs by microdilution susceptibility method
[11] = test system: Pseudomonas aeruginosa; experiment: Antibacterial activity against Pseudomonas aeruginosa after 24 hrs by microdilution susceptibility method; type: functional
[12] = test system: Staphylococcus aureus; experiment: Antibacterial activity against Staphylococcus aureus after 24 hrs by microdilution susceptibility method; type: functional; how it was run: as §2
[13] = test system: HepG2; experiment: Cytotoxicity against human HepG2 cells after 48 hrs by MTT assay; type: functional; settings: HepG2, 48 h, read-out: LC50 (the source's name)
How it was run: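 HCT116, HepG2 and MCF7 cells grown in RPMI 1640 with 1% antibiotic-antimycotic and 1% L-glutamine at 37 °C, 5% CO2, seeded at 10 x 10^3 cells/well for 24 h. Exposed in serum-free medium to 0.78–100 µM for 48 h, then MTT added for 4 h and dissolved overnight in 10% SDS.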

Row | Compound | IC50 [1] [µM] | zone of inhibition at 200 µg/disc [2] [mm] | zone of inhibition at 200 µg/disc [3] [mm] | zone of inhibition at 200 µg/disc [4] [mm] | zone of inhibition at 200 µg/disc [5] [mm] | zone of inhibition at 200 µg/disc [6] [mm] | mortality at 50 µg/mL [7] [%] | CC50 [8] [µM] | MIC [9] [µg/mL] | MIC [10] [µg/mL] | MIC [11] [µg/mL] | MIC [12] [µg/mL] | inhibition zone (IZ) [2] [mm] | inhibition zone (IZ) [3] [mm] | inhibition zone (IZ) [4] [mm] | inhibition zone (IZ) [6] [mm] | CC50 [13] [µM]
1 | COc1ccc(-n2c(S)nnc2-c2csc(N(C(C)=O)C(C)=O)n2)cc1 | 5 | 8 | 14 | 12 | 8 | 8 | 6 | 35.4 | – | – | – | – | – | – | – | – | –
2 | Nc1nc(-c2nnc(S)n2-c2ccc(Oc3ccccc3)cc2)cs1 | – | 20 | 32 | 28 | 14 | 16 | 55.6 | – | 0.5 (≈ 1.36 µM) | 0.5 (≈ 1.36 µM) | 1 (≈ 2.72 µM) | 0.5 (≈ 1.36 µM) | – | – | – | – | –
3 | Nc1nc(-c2nnc(S)n2-c2ccccc2)cs1 | – | 8 | 8 | 8 | 8 | 8 | 16.6 | – | – | – | – | – | – | – | – | – | –
4 | GENTAMICIN | – | – | – | – | – | – | – | – | 2 | – | 1 | 2 | 20.8 | 25 | 26.5 | 19 | –
5 | Nc1nc(-c2nnc(S)n2-c2ccc(Cl)cc2)cs1 | 18 | 8 | 12 | 8 | 12 | 8 | 5 | – | – | – | – | – | – | – | – | – | –
6 | COc1ccc(-n2c(S)nnc2-c2csc(N(C(C)=O)C(C)=O)n2)c(OC)c1 | 8 | 8 | 8 | 8 | 8 | 8 | 0 | – | – | – | – | – | – | – | – | – | –
7 | CC(=O)N(C(C)=O)c1nc(-c2nnc(S)n2-c2ccccc2)cs1 | 35 | 8 | 8 | 8 | 8 | 8 | – | 33.2 | – | – | – | – | – | – | – | – | –
8 | O=C(O)c1cn(C2CC2)c2cc(N3CCNCC3)c(F)cc2c1=O [CIPROFLOXACIN] | – | 38 | 35 | 32 | – | 36 | – | – | 0.5 (≈ 1.51 µM) | – | 1 (≈ 3.02 µM) | 0.5 (≈ 1.51 µM) | – | – | – | – | –
9 | CC(=O)N(C(C)=O)c1nc(-c2nnc(S)n2-c2ccc(Cl)cc2)cs1 | 10 | 8 | 21 | 16 | 8 | 8 | – | – | 4 (≈ 10.2 µM) | – | – | 4 (≈ 10.2 µM) | – | – | – | – | 29.1
